Legend:
[1] = biological target: Serine/threonine-protein kinase 3 (Homo sapiens) (UniProt Q13188); assay: Inhibition of human MST2 assessed as remaining activity at 1 uM by ATP-competition binding assay relative to control
How it was run: (§1)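 Single-point profiling at 1μM in an ATP-site-dependent competition binding assay across a panel of 395 human kinases, including mutant forms. The read-out is kinase binding signal in the presence of test agent, expressed as inhibition relative to the control signal. This screen assessed noncovalent binding interactions.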

[2] = biological target: RAF proto-oncogene serine/threonine-protein kinase (Homo sapiens) (UniProt P04049); assay: Inhibition of human RAF1 assessed as remaining activity at 1 uM by ATP-competition binding assay relative to control
How it was run: (§2)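 Single-concentration (1 μM) screen in an ATP-site-dependent competition binding assay (KINOMEscan, outsourced) covering 395 human kinases, mutants included. Non-covalent binding was read as the remaining signal relative to the control signal.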

[3] = biological target: Serine/threonine-protein kinase 4 (Homo sapiens) (UniProt Q13043); assay: Inhibition of human MST1 assessed as remaining activity at 1 uM by ATP-competition binding assay relative to control; how it was run: as §1
[4] = biological target: Mast/stem cell growth factor receptor Kit (Homo sapiens) (UniProt P10721); assay: Inhibition of human KIT assessed as remaining activity at 1 uM by ATP-competition binding assay relative to control; how it was run: as §1
[5] = biological target: Calcium/calmodulin-dependent protein kinase type IV (Homo sapiens) (UniProt Q16566); assay: Inhibition of human CAMK4 assessed as remaining activity at 1 uM by ATP-competition binding assay relative to control
How it was run: (§3)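 KINOMEscan ATP-site-dependent competition binding panel of 395 human kinases, with compound tested at 1 μM. Binding is reported as remaining signal relative to control.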

[6] = biological target: Mitogen-activated protein kinase kinase kinase 13 (Homo sapiens) (UniProt O43283); assay: Inhibition of human LZK assessed as remaining activity at 1 uM by ATP-competition binding assay relative to control; how it was run: as §1
[7] = biological target: Atypical kinase COQ8B, mitochondrial (Homo sapiens) (UniProt Q96D53); assay: Inhibition of human ADCK4 assessed as remaining activity at 1 uM by ATP-competition binding assay relative to control; how it was run: as §3
[8] = biological target: Tyrosine-protein kinase Mer (Homo sapiens) (UniProt Q12866); assay: Inhibition of human MERTK assessed as remaining activity at 1 uM by ATP-competition binding assay relative to control; how it was run: as §1
[9] = biological target: Tyrosine-protein kinase Fes/Fps (Homo sapiens) (UniProt P07332); assay: Inhibition of human FES assessed as remaining activity at 1 uM by ATP-competition binding assay relative to control; how it was run: as §1
[10] = system: Hepatocyte growth factor receptor (Homo sapiens), P08581 [M1250T]; assay: Inhibition of human MET M1250T mutant assessed as remaining activity at 1 uM by ATP-competition binding assay relative to control; how it was run: as §1
[11] = biological target: Dual specificity protein kinase CLK1 (Homo sapiens) (UniProt P49759); assay: Inhibition of human CLK1 assessed as remaining activity at 1 uM by ATP-competition binding assay relative to control; how it was run: as §3
[12] = biological target: Receptor-interacting serine/threonine-protein kinase 2 (Homo sapiens) (UniProt O43353); assay: Inhibition of human RIPK2 assessed as remaining activity at 1 uM by ATP-competition binding assay relative to control; how it was run: as §2
[13] = biological target: Serine/threonine-protein kinase PRP4 homolog (Homo sapiens) (UniProt Q13523); assay: Inhibition of human PRP4 assessed as remaining activity at 1 uM by ATP-competition binding assay relative to control; how it was run: as §2
[14] = biological target: Serine/threonine-protein kinase PAK 6 (Homo sapiens) (UniProt Q9NQU5); assay: Inhibition of human PAK6 assessed as remaining activity at 1 uM by ATP-competition binding assay relative to control; how it was run: as §1
[15] = biological target: Mitogen-activated protein kinase kinase kinase 20 (Homo sapiens) (UniProt Q9NYL2); assay: Inhibition of human ZAK assessed as remaining activity at 1 uM by ATP-competition binding assay relative to control; how it was run: as §2
[16] = biological target: Homeodomain-interacting protein kinase 4 (Homo sapiens) (UniProt Q8NE63); assay: Inhibition of human HIPK4 assessed as remaining activity at 1 uM by ATP-competition binding assay relative to control; how it was run: as §1
[17] = biological target: Protein kinase C eta type (Homo sapiens) (UniProt P24723); assay: Inhibition of human PRKCH assessed as remaining activity at 1 uM by ATP-competition binding assay relative to control; how it was run: as §2
[18] = system: Fibroblast growth factor receptor 3 (Homo sapiens), P22607 [G697C]; assay: Inhibition of human FGFR3 G697C mutant assessed as remaining activity at 1 uM by ATP-competition binding assay relative to control; how it was run: as §1
[19] = biological target: Serine/threonine-protein kinase Chk2 (Homo sapiens) (UniProt O96017); assay: Inhibition of human CHEK2 assessed as remaining activity at 1 uM by ATP-competition binding assay relative to control; how it was run: as §3
[20] = biological target: Ephrin type-A receptor 2 (Homo sapiens) (UniProt P29317); assay: Inhibition of human EPHA2 assessed as remaining activity at 1 uM by ATP-competition binding assay relative to control; how it was run: as §3
[21] = biological target: Serine/threonine-protein kinase 17B (Homo sapiens) (UniProt O94768); assay: Inhibition of human DRAK2 assessed as remaining activity at 1 uM by ATP-competition binding assay relative to control; how it was run: as §3
[22] = biological target: Ephrin type-A receptor 8 (Homo sapiens) (UniProt P29322); assay: Inhibition of human EPHA8 assessed as remaining activity at 1 uM by ATP-competition binding assay relative to control; how it was run: as §1
[23] = biological target: Myosin light chain kinase (Homo sapiens) (UniProt Q32MK0); assay: Inhibition of human MLCK assessed as remaining activity at 1 uM by ATP-competition binding assay relative to control; how it was run: as §1
[24] = biological target: Serine/threonine-protein kinase PLK4 (Homo sapiens) (UniProt O00444); assay: Inhibition of human PLK4 assessed as remaining activity at 1 uM by ATP-competition binding assay relative to control; how it was run: as §2
[25] = biological target: Macrophage colony-stimulating factor 1 receptor (Homo sapiens) (UniProt P07333); assay: Inhibition of human CSF1R assessed as remaining activity at 1 uM by ATP-competition binding assay relative to control; how it was run: as §3
[26] = biological target: Serine/threonine-protein kinase PAK 2 (Homo sapiens) (UniProt Q13177); assay: Inhibition of human PAK2 assessed as remaining activity at 1 uM by ATP-competition binding assay relative to control; how it was run: as §1
[27] = biological target: 5'-AMP-activated protein kinase catalytic subunit alpha-1 (Homo sapiens) (UniProt Q13131); assay: Inhibition of human AMPK-alpha1 assessed as remaining activity at 1 uM by ATP-competition binding assay relative to control; how it was run: as §3
[28] = biological target: Ephrin type-A receptor 7 (Homo sapiens) (UniProt Q15375); assay: Inhibition of human EPHA7 assessed as remaining activity at 1 uM by ATP-competition binding assay relative to control; how it was run: as §3
[29] = biological target: SRSF protein kinase 3 (Homo sapiens) (UniProt Q9UPE1); assay: Inhibition of human SRPK3 assessed as remaining activity at 1 uM by ATP-competition binding assay relative to control; how it was run: as §2
[30] = biological target: Tyrosine-protein kinase Srms (Homo sapiens) (UniProt Q9H3Y6); assay: Inhibition of human SRMS assessed as remaining activity at 1 uM by ATP-competition binding assay relative to control; how it was run: as §2
Chain of Tyrosine-protein kinase Srms (Homo sapiens) (Q9H3Y6 whole entry): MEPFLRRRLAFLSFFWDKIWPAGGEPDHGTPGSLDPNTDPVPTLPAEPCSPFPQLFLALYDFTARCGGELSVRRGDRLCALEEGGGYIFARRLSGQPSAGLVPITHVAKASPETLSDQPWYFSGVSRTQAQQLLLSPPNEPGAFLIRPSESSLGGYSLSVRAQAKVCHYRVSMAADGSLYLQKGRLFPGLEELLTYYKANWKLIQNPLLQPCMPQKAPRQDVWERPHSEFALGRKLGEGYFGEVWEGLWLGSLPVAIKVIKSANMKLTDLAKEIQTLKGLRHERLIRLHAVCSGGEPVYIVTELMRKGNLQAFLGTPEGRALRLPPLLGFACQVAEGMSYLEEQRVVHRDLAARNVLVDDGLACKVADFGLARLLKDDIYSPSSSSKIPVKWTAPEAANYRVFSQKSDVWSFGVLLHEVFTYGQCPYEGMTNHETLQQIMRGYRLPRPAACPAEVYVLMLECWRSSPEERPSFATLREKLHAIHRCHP

Chain of Calcium/calmodulin-dependent protein kinase type IV (Homo sapiens) (Q16566 whole entry): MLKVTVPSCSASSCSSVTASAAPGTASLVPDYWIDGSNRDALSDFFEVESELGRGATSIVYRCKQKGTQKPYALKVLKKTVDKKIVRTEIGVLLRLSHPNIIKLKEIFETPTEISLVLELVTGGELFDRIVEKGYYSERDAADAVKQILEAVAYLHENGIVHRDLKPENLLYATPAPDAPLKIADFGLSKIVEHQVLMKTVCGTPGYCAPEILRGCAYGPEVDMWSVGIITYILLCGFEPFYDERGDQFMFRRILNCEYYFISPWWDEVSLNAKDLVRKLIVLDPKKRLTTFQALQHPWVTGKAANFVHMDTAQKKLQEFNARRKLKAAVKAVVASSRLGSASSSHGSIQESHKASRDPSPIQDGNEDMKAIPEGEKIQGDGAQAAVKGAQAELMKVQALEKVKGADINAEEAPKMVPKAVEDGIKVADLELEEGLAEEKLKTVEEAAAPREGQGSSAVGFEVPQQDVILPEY
Chain of Homeodomain-interacting protein kinase 4 (Homo sapiens) (Q8NE63 whole entry): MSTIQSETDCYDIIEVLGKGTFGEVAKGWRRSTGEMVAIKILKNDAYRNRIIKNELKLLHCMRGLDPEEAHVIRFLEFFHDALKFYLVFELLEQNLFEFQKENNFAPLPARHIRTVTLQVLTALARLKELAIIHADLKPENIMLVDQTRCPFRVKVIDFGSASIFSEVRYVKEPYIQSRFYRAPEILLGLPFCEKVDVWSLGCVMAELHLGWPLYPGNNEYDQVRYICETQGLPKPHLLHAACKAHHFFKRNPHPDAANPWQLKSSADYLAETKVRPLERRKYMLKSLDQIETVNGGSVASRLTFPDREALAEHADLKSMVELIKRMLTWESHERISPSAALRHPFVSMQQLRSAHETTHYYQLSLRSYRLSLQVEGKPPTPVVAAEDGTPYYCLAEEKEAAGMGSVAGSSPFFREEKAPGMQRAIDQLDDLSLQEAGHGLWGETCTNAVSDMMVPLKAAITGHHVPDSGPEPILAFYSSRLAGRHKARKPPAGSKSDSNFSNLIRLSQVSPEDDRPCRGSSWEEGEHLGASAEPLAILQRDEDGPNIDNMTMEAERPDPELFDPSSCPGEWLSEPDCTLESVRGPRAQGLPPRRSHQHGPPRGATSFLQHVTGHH
Chain of Serine/threonine-protein kinase PRP4 homolog (Homo sapiens) (Q13523 whole entry): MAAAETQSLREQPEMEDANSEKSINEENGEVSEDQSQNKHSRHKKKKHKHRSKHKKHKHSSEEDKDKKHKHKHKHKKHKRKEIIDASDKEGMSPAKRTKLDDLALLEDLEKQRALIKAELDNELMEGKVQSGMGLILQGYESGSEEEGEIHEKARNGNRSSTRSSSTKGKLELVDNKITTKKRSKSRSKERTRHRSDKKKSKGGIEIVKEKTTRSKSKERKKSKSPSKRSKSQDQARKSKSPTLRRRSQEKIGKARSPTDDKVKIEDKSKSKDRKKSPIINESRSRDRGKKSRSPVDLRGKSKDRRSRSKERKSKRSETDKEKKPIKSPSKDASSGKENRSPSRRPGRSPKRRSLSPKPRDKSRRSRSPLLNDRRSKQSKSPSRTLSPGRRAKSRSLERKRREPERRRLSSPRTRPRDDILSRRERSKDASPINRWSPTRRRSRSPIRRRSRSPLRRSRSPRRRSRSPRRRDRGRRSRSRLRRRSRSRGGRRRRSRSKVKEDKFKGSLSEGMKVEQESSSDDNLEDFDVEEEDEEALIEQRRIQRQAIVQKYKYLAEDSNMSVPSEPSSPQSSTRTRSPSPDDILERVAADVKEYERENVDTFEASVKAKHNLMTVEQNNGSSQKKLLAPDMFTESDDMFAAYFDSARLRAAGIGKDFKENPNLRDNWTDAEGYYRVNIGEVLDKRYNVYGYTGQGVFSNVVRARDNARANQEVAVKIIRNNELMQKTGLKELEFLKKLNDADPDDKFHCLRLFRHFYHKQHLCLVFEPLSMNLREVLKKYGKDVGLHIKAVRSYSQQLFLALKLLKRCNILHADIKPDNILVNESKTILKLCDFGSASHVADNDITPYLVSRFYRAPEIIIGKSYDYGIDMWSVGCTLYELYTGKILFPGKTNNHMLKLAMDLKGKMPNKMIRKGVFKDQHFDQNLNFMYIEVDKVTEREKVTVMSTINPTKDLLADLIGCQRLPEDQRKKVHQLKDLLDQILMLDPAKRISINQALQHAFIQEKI
Chain of Tyrosine-protein kinase Mer (Homo sapiens) (Q12866 whole entry): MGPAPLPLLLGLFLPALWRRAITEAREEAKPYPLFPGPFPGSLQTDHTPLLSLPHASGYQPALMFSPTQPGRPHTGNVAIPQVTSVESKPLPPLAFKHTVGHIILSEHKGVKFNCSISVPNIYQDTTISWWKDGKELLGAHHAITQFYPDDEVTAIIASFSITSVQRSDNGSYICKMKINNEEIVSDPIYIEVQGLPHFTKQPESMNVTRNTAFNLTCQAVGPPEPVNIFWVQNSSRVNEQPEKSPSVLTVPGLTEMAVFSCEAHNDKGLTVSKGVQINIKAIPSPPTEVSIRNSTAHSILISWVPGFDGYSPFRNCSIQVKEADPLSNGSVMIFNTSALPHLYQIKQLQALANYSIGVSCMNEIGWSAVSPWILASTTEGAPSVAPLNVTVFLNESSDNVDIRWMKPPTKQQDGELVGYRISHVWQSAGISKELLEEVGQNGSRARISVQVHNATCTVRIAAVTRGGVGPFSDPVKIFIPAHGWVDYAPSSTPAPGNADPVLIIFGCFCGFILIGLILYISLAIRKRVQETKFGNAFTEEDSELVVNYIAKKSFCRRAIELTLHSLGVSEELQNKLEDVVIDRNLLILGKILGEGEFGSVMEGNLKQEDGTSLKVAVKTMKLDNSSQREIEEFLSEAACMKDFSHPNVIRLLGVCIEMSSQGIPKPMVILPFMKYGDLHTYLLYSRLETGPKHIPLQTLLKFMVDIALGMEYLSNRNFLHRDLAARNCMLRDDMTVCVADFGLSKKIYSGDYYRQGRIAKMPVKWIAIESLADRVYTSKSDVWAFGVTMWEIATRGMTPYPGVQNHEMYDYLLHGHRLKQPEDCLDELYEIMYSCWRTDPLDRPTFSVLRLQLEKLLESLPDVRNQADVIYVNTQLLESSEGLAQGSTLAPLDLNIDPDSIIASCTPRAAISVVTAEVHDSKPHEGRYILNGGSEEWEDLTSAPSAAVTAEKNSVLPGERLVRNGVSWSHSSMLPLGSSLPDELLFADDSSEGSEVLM
Chain of RAF proto-oncogene serine/threonine-protein kinase (Homo sapiens) (P04049 whole entry): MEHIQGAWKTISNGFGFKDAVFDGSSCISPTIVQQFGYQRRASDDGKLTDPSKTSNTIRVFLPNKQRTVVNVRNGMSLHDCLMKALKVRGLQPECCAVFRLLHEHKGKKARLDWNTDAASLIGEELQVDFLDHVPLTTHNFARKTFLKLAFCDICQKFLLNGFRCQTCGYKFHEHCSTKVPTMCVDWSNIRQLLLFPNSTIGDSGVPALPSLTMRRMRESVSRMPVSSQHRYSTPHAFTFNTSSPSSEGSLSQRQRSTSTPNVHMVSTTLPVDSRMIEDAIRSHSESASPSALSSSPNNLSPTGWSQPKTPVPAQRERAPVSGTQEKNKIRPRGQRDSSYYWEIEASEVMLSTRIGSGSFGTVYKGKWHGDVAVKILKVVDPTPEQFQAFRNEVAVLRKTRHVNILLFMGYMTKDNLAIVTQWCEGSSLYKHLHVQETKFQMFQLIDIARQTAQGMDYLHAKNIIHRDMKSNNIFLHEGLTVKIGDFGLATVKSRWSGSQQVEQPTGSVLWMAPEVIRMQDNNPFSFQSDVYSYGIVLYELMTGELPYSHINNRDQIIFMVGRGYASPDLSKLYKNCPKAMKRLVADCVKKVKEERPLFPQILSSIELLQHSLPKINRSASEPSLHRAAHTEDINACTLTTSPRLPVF
Chain of 5'-AMP-activated protein kinase catalytic subunit alpha-1 (Homo sapiens) (Q13131 whole entry, looked up): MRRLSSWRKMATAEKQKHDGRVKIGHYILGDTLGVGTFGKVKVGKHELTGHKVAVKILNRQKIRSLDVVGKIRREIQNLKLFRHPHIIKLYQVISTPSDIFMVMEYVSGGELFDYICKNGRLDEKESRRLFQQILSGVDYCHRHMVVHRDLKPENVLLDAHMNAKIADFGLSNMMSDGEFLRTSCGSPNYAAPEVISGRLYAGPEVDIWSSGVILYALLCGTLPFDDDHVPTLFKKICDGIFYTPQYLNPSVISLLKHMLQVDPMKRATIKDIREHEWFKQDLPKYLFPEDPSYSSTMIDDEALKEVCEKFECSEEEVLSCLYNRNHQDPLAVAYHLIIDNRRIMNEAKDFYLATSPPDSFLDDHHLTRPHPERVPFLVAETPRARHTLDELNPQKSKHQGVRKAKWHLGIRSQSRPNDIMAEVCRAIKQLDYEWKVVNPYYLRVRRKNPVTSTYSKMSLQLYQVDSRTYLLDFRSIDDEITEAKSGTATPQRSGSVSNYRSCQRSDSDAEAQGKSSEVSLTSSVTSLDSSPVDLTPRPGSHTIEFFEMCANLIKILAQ

CC#CC(=O)N1CCC[C@H]1c1nc(-c2ccc(C(=O)Nc3ccccn3)cc2)c2c(N)nccn12 [ACALABRUTINIB]
Activity [1]: 65%
Activity [2]: 77%
Activity [3]: 87%
Activity [4]: 84%
Activity [5]: 91%
Activity [6]: 83%
Activity [7]: 88%
Activity [8]: 77%
Activity [9]: 100%
Activity [10]: 90%
Activity [11]: 94%
Activity [12]: 60%
Activity [13]: 86%
Activity [14]: 94%
Activity [15]: 84%
Activity [16]: 88%
Activity [17]: 87%
Activity [18]: 77%
Activity [19]: 94%
Activity [20]: 91%
Activity [21]: 88%
Activity [22]: 91%
Activity [23]: 99%
Activity [24]: 80%
Activity [25]: 84%
Activity [26]: 78%
Activity [27]: 86%
Activity [28]: 94%
Activity [29]: 93%
Activity [30]: 67%

Reference: ChEMBL document CHEMBL5678815 (Clin Cancer Res, 2017)
